For one test, the species on record is Rattus norvegicus. Briefly: Compound was tested for inhibition against [3H]raclopride to Rat brain membranes. The test is classed as functional, Membrane. In a few lines: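 Rat brain membranes (male Wistar, 250–300 g; 0.8 mg protein) in 5 mM Tris-HCl pH 7.4, incubated with 2.5 nM [3H]raclopride for 60 min at 22 °C alongside 9–12 peptide concentrations (10⁻¹⁰–10⁻⁴ M). Nonspecific binding defined with 10 μM (+)butaclamol. IC50 by nonlinear least-squares fit; mean ± SE of ≥3 experiments run in duplicate.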

The subject of test [1] is Mus musculus. Briefly: Lack of Motor Effect measured as the time taken by the mice to remain on the rotarod after 30 min interval of icv administration of compound. The format is functional. In a few lines: (§1)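 Male Swiss Webster mice pre-screened on a 2.5 cm rod at 8 rpm (two 1-min rounds; fallers excluded). Peptides (10 or 2.5 nmol) or water vehicle given icv, then mice placed on the rod for 2 min. Time on rod recorded as mean ± SE, groups of 10; Student's t-test.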
(Falling from the rotarod earlier than controls is read as motor impairment.)

Test [2] deals with Mus musculus. Briefly: Lack of Motor Effect measured as the time taken by the mice to remain on the rotarod after 15 min interval of icv administration of compound. The test is classed as functional. An outline of the steps: as §1
The test system of test [3] is Mus musculus. Briefly: Lack of Motor Effect measured as the time taken by the mice to remain on the rotarod after 60 min interval of icv administration of compound. The format is functional. An outline of the steps: as §1
For test [4], the species on record is Mus musculus. Briefly: Compound was tested for antinociceptive potency using mouse writhing pain assay. The format is functional. An outline of the steps:
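Male Swiss Webster mice, 20–25 g, given peptide icv (10 μL in sterile water) or i.v.; 5 min later 1.0% AcOH (10 mL/kg) i.p. Doses 0, 0.25–50 nmol. Writhes counted for 10 min; % analgesia relative to vehicle controls, 10 mice per dose. AD50 and potency ratio with 95% CL by Litchfield–Wilcoxon.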

The record followed here is ChEMBL document CHEMBL1145838, “Bioactive peptidic analogues and cyclostereoisomers of the minimal antinociceptive histogranin fragment-(7-10)” (J Med Chem, 2003).

Square brackets hold non-standard residues; d marks the D form. Peptide text beside a SMILES is read from it. Phe(4-Cl) = N[C@@H](Cc1ccc(Cl)cc1)C(=O)O

A word on the IC50: it is the concentration that gives 50% inhibition. High values mean weaker potency in that assay, low ones greater potency in that assay. In the test listed under Rattus norvegicus, `N=C(N)NCCC[C@H]1NC(=O)[C@H](Cc2ccc(O)cc2)NC(=O)[C@H](Cc2ccc(N)cc2)NC(=O)CNC1=O` [listing 1 of 2 here] came in with an IC50 of 3.52 µM. As for `C[C@@H]1NC(=O)CNC(=O)[C@@H](CCCN=C(N)N)NC(=O)[C@H](Cc2ccc(O)cc2)NC1=O` [listing 1 of 2 here], the Time in the test with Mus musculus [1] turned out to be 120; in the test on Mus musculus [2] it was 107; in the test on Mus musculus [3] it was 120. The same compound registered an AD50 in the test listed under Mus musculus [4] of 1.35 nmol mouse-1. For `N=C(N)NCCC[C@H]1NC(=O)[C@H](Cc2ccc(O)cc2)NC(=O)[C@H](Cc2ccc(Cl)cc2)NC(=O)CNC1=O` (cyclo(G[Phe(4-Cl)]Y[dR])) [listing 1 of 2 here], the IC50 in the test listed under Rattus norvegicus is 0.89 µM. On to `N=C(N)NCCC[C@H]1NC(=O)[C@H](Cc2ccc(O)cc2)NC(=O)[C@H](Cc2ccc(Cl)cc2)NC(=O)CNC1=O` (cyclo(G[Phe(4-Cl)]Y[dR])) [listing 2 of 2 here], for which the Time with Mus musculus [1] is given as 115.8; with Mus musculus [2], 104.1; in the test on Mus musculus [3] it was 110.2. Moreover, the AD50 in the test listed under Mus musculus [4] came out at 0.17 nmol mouse-1. For `C[C@@H]1NC(=O)CNC(=O)[C@@H](CCCN=C(N)N)NC(=O)[C@H](Cc2ccc(O)cc2)NC1=O` [listing 2 of 2 here], the IC50 in the test listed under Rattus norvegicus was 2.33 µM.

In the test listed under Mus musculus [4], `N=C(N)NCCC[C@H]1NC(=O)[C@H](Cc2ccc(O)cc2)NC(=O)[C@H](Cc2ccc(N)cc2)NC(=O)CNC1=O` [listing 2 of 2 here] yielded an AD50 of 2.52 nmol mouse-1. With `NC(=O)CC[C@@H]1NC(=O)CNC(=O)[C@H](CCCN=C(N)N)NC(=O)[C@H](Cc2ccc(O)cc2)NC1=O`, the IC50 in the test listed under Rattus norvegicus is 4.91 µM. This compound also yielded an AD50 in the test listed under Mus musculus [4] of 2.26 nmol mouse-1. For `NC(=O)CC[C@H]1NC(=O)CNC(=O)[C@H](CCCN=C(N)N)NC(=O)[C@H](Cc2ccc(O)cc2)NC1=O` the same measures were 4.12 µM and 3.65 nmol mouse-1. Regarding `C[C@@H]1NC(=O)[C@@H](CCC(N)=O)NC(=O)CNC(=O)[C@@H](CCCN=C(N)N)NC1=O`, the AD50 in the test listed under Mus musculus [4] was determined as 13.3 nmol mouse-1. In the case of `C[C@@H]1NC(=O)[C@@H](CCC(N)=O)NC(=O)CNC(=O)[C@H](CCCN=C(N)N)NC1=O`, it took 12.5 µM to reach half-maximal inhibition in the test listed under Rattus norvegicus (IC50). For the same compound, in the test listed under Mus musculus [4], the AD50 is 7.05 nmol mouse-1.

For `C[C@H](NC(=O)[C@H](CCC(N)=O)NC(=O)CN)C(=O)N[C@@H](CCCN=C(N)N)C(=O)O` (H-GQAR-OH), the AD50 in the test listed under Mus musculus [4] is given as 3.42 nmol mouse-1. On the same count and under the same terms, the figure for `NCC(=O)N[C@@H](CCC(N)=O)C(=O)NCC(=O)N[C@@H](CCCN=C(N)N)C(=O)O` (H-GQGR-OH) is 25.9 nmol mouse-1. For `NC(=O)CC[C@H]1NC(=O)CNC(=O)[C@@H](CCCN=C(N)N)NC(=O)[C@H](Cc2ccc(O)cc2)NC1=O`, in the test listed under Rattus norvegicus, inhibition was half-maximal at 6.75 µM (IC50). The AD50 in the test filed under Mus musculus [4] amounted to 4.21 nmol mouse-1.
